Screening data (PubChem BioAssay)
This is a sample that favours compounds with a hit; in the whole collection about 0.72% have one here.
bIAP inh: bovine intestinal alkaline phosphatase inhibitors, primary screen, selectivity assay for TNAP inhibitor project, biochemical, bovine IAP, CDP-star luminescence. alkaline phosphatase, intestinal [Bos taurus]. purified bovine IAP, 30 min. inhibition, % at 20 µM. 190,000 tested, under 10 active;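 active = over 50% inhibition of intestinal alkaline phosphatase at 20 µM in the single-dose screen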
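Assay system – bovine IAP enzyme · Quantity – bovine IAP at 1/65,000,000 final dilution · Detection – CDP-star luminescence signal · Times – 30 min reaction at room temperature · Also added – CDP-star substrate at 30 µM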
mIAP activ: activators of mouse IAP, primary screen, biochemical, luminescence, uHTS. intestinal alkaline phosphatase [Mus musculus]. muIAP, CDP-Star luminescence, 30 min; stronger effect = higher value; 1 = vehicle-only enzyme signal, 0 = enzyme-free wells. activation factor at 10 µM. 0.24% of 330,000 active. AID 2805, 2010;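 active = activation factor of at least 2 at 20 µM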
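System: mouse IAP enzyme. Reagent: CDP-Star chemiluminescent phosphatase substrate. Benchmarks: DMSO wells, no-enzyme wells. Times: 30 min enzyme-substrate-compound incubation at room temperature. Detection: luminescence from enzymatic CDP-Star hydrolysis. Doses: test compounds delivered from DMSO solution.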
bIAP activator: bovine intestinal alkaline phosphatase activators, primary screen, biochemical, bovine IAP, CDP-star luminescence. AID 1016, 2008. activation factor at 20 µM. alkaline phosphatase, intestinal [Bos taurus]. purified bovine IAP, 30 min; stronger effect = higher value; fold of DMSO-control signal, blank-subtracted. 0.17% of 200,000 active;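 active = activation factor of 2 or more at 20 µM, a signal rise over negative controls twice the positive control's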
hIAP block: human IAP inhibitors, primary screen, biochemical, luminescence, uHTS. Intestinal-type alkaline phosphatase (Homo sapiens), P09923. purified IAP, CDP-Star luminescence, 30 min. inhibition, % at 10 µM. 0.12% of 330,000 active;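 active = inhibition reaching a set limit with compound at 10 µM in the primary screen, cut at about 35% in these data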;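 also: plate controls were DMSO wells with enzyme for no effect and no-enzyme buffer wells for full effect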
Target sequence (P09923 whole entry, looked up): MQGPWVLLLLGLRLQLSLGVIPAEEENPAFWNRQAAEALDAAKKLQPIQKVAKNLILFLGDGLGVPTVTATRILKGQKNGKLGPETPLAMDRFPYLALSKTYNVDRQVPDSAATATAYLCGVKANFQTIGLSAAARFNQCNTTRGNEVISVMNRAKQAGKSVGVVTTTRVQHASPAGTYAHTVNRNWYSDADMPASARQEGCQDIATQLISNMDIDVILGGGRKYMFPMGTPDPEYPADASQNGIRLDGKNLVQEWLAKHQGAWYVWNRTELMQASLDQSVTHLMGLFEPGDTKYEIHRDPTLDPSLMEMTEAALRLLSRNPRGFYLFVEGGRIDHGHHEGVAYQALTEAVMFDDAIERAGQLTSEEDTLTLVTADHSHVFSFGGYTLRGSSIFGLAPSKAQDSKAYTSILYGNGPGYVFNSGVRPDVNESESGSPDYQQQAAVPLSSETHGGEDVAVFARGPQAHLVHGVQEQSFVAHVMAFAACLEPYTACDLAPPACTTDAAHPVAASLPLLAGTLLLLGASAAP
hIAP act: human IAP activators, primary screen, biochemical, luminescence, uHTS | activation factor at 10 µM | 0.16% of 330,000 active | Intestinal-type alkaline phosphatase (Homo sapiens), P09923 | purified human IAP, CDP-Star luminescence, 30 min; stronger effect = higher value; 1 = vehicle-only enzyme, 0 = enzyme-free background;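 active = activation factor of the enzyme at least 2-fold when tested at 20 µM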
mIAP block: inhibitors of mouse IAP, primary screen, biochemical, luminescence, uHTS | intestinal alkaline phosphatase [Mus musculus] | 0.2% of 330,000 active | inhibition, % at 10 µM | AID 2806, 2010 | purified mouse IAP, CDP-Star luminescence, 30 min;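 active = inhibition of at least 40% at 10 µM in the primary screen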;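 also: plate controls were DMSO with enzyme for no effect and no enzyme wells for full effect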
* hit, by the source's call; i = inactive; . = not tested or not shown.

SMILES	bIAP inh	mIAP activ	bIAP activator	hIAP block	hIAP act	mIAP block
FC(F)Sc1ccc(NC(=S)NCC2CCCCC2)cc1	.	3.3*	0.3	9	0.91	-228
S=C(Nc1ccc(Nc2ccccc2)cc1)NC1CCCCCC1	11	1.2	0.9	-3	1	-19
Cc1ccc2nc(C3CCN(CC(=O)Nc4ccc5c(c4)OCCO5)CC3)[nH]c2c1	-113	1.1	2.1*	11	0.89	-10
COc1ccc(Cl)cc1-c1n[nH]c(=S)n1Cc1ccccc1	.	0.58	.	-6	1.1	42*
CCCCN1C(=O)C2(NNc3ccccc3O2)c2ccccc21 (centres undefined)	-169	0.95	2.7*	24	0.76	5
C[C@H](CO)N1C[C@H](C)[C@@H](CN(C)S(C)(=O)=O)Oc2ccc(NC(=O)Nc3ccc4c(c3)OCO4)cc2C1=O	.	1.3	.	4	0.96	-30
COc1ccc(C(CCc2ccc(C)o2)NC(=O)Nc2ccc(OC)cc2OC)cc1 (centres undefined)	-12	2*	1.1	17	0.83	-104
CCCN(CCC)C(=O)Cn1c(=O)n(CCCCCC(=O)Nc2ccccc2)c(=O)c2sccc21	6	1.1	0.9	-2	1	-10
CN(C)c1cc(-c2ccccc2)nc(-c2ccccc2)n1	.	1	.	4	0.96	0
O=C(CNC(=S)N(Cc1ccccc1)Cc1ccccc1F)NCCc1ccc(Cl)cc1	-4	2	1	-13	1.1	-96
C[C@H]1CN([C@@H](C)CO)C(=O)c2cccc(NC(=O)Nc3ccc(C(F)(F)F)cc3)c2O[C@@H]1CN(C)S(=O)(=O)c1ccc(Cl)cc1	.	2.1*	.	-2	1	-111
C[C@H](CO)N1C[C@H](C)[C@@H](CN(C)C(=O)Nc2ccccc2)Oc2ccc(NC(=O)NC3CCCCC3)cc2C1=O	.	2.1*	.	-1	1	-108
O=C1/C(=C\c2ccco2)SC(=S)N1Cc1ccccc1	10	0.43	0.9	-7	1.1	57*
CCOc1cc(/C=C2\CCC/C(=C\c3cc(Cl)c(O)c(OCC)c3)C2=O)cc(Cl)c1O	.	0.56	0.3	21	0.79	44*
CN1CCN(c2ccc(-c3cccc(NC(=O)COc4ccc(Cl)cc4Cl)c3)nn2)CC1	.	0.97	.	6	0.94	3
O=C(Nc1ccc(F)c(Cl)c1)Nc1ccc(Cl)cn1	-8	1	1.1	1	0.99	-5
Cn1c(CNc2ccc(Cl)cc2)nc2ccccc21	35	1.2	0.6	1	0.99	-16
COc1ccc(/C(C)=N/Nc2ccc(C(=O)O)cc2)cc1OC	5	0.95	0.9	-107	2.1*	5
S=C(NCc1ccccc1)Nc1cccc(Cl)c1	8	2.3*	0.9	-8	1.1	-127
Cc1ccc(O)c(/C=N/NC(=O)C2=NNC(c3ccccc3)(c3ccccc3)C2)c1	-6	.	1.1	.	.	.
O=C(O)CCC1c2cc3c4cc2OC2Oc5cc6c(cc51)C(CCC(=O)O)c1cc5c7cc1OC(O6)c1cc6cc(c1)Oc1cc(cc(C(=O)O)c1)Oc1cc8cc(c1)C(Oc1cc(c(cc1C5CCC(=O)O)C3CCC(=O)O)OC(O4)c1cc(cc(c1)Oc1cc(cc(C(=O)O)c1)O8)Oc1cc(cc(C(=O)O)c1)Oc1cc(cc2c1)Oc1cc(cc(C(=O)O)c1)O6)O7 (centres undefined)	.	0.97	.	9	1.1	48*
COC(=O)c1ccc(NC(=O)Nc2ccc(F)cc2F)cc1	-5	1.8	1	-4	1	-80
Cc1ccc(/C=N/Nc2ncnc3nc[nH]c23)cc1	.	0.88	.	-117	2.2*	12
O=C(NCCCn1ccnc1)c1cn(-c2ccccc2)nc1-c1ccc(F)cc1	-115	1.3	2.2*	-21	1.2	-28
Cc1cccc(C)c1NC(=O)/C(C#N)=C/c1ccc(-c2ccc(C(=O)O)cc2)o1	.	0.89	.	16	0.84	11
SMILES	bIAP inh	mIAP activ	bIAP activator	hIAP block	hIAP act	mIAP block
O=C(CN1CCC(c2nc3ccccc3[nH]2)CC1)Nc1ccc2c(c1)OCO2	-13	1.1	1.1	-4	1	-14
Cc1csc(NC(=O)C(Cc2ccccc2)n2cccc2)n1 (centres undefined)	12	0.57	0.9	8	0.92	43*
O=C(Cc1coc2ccc3ccccc3c12)Nc1nccs1	2	1.1	1	-4	1	-7
COc1cc(CNCc2ccccn2)ccc1OCc1ccc(Cl)c(Cl)c1	-142	1.2	2.4*	-21	1.2	-20
Cc1ccc(C)n1-c1ccc(C(=O)NN)s1	-110	1.1	2.1*	-21	1.2	-13
CCOC(=O)Cn1c(=O)c2c(nc3n2CC(C)CN3Cc2ccccc2)n(C)c1=O (centres undefined)	.	1.1	.	-12	1.1	-9
Cc1nn(Cc2ccc(Cl)cc2Cl)c(C)c1NC(=O)c1sc2ccccc2c1Cl	13	0.96	0.9	1	0.99	4
C/C(=N/NS(=O)(=O)c1ccc(C(C)(C)C)cc1)c1ccc2c(c1)OCO2	.	1.1	.	-14	1.1	-9
C[C@H](CO)N1C[C@H](C)[C@@H](CN(C)S(=O)(=O)c2ccc(F)cc2)Oc2ccc(NC(=O)Nc3ccc4c(c3)OCO4)cc2C1=O	.	2.5*	.	-10	1.1	-147
CC(=O)Nc1ccc(SCC(=O)NNC(=O)CN(C)S(=O)(=O)c2ccc(C)cc2)cc1	.	1	.	-8	1.1	0
O=C(Cn1ccc([N+](=O)[O-])n1)Nc1nc2ccccc2s1	8	1	0.9	-18	1.2	0
Fc1cc(NC(=S)NCc2ccc(CNC(=S)Nc3ccc(Cl)c(F)c3)cc2)ccc1Cl	.	2.1*	.	-15	1.1	-112
Cc1ccc(NC(=O)CSc2nc3ccccc3c(=O)n2CCCN2CCCCC2)cc1Cl	-162	1.5	2.6*	-33	1.3	-46
COc1ccccc1CC(Cc1nc2ccccc2[nH]1)c1nc2ccccc2[nH]1 (centres undefined)	-259	1.5	3.6*	-63	1.6	-49
O=c1c(O)c(-c2ccccc2)oc2cc(O)cc(O)c12	.	0.94	.	-22	1.2	6
CN(CC(=O)Nc1ccc(SC(F)F)cc1)C1CCCCC1	17	1.2	0.8	-3	1	-20
CSc1ccccc1NC(=O)Nc1cccc(Cl)c1	6	2.1*	0.9	9	0.91	-113
N#CCCN(C(=S)NC(=O)c1ccco1)c1ccccc1F	-14	0.83	1.1	7	0.93	17
O=C(NCc1ccc(F)cc1)C1CCN(S(=O)(=O)c2ccc3c(c2)OCCCO3)CC1	29	1.1	0.7	0	1	-14
COc1ccc(/C=C/C(=O)OCC(=O)Nc2cccc(S(=O)(=O)NC3=NCCCCC3)c2)cc1	.	0.95	.	-5	1	5
CCCCCCC(C)NC(=S)Nc1cc(S(=O)(=O)N(C)C)ccc1C (centres undefined)	-21	4.8*	1.2	-14	1.1	-381
Cc1noc(-c2ccccc2)c1NC(=O)Nc1ccc(Cl)cc1	.	3.1*	.	-10	1.1	-206
O=C1C(Cc2ccccc2)Nc2ncnc(N3CCN(c4ccccc4)CC3)c2N1Cc1ccc(Cl)cc1 (centres undefined)	.	0.99	.	3	0.97	0
Cc1ccc(CSCc2nc3ccccc3[nH]2)cc1	-131	.	2.3*	.	.	.
